From ChEMBL document CHEMBL2146441, “2,6-Disubstituted imidazo[2,1-b][1,3,4]thiadiazoles: search for anticancer agents” (2012)

Columns and labels:
Format in all cases: functional
[1] = tested on: NCI-H322M; assay: Cytotoxicity against human NCI-H322M cells assessed as cell growth at 10^-5 M after 48 hrs by SRB assay; conditions: read-out: Activity
[2] = tested on: U-251; assay: Cytotoxicity against human U251 cells assessed as cell growth at 10^-5 M after 48 hrs by SRB assay; conditions: U-251, 48 h, read-out: Activity
[3] = tested on: SN12C; assay: Cytotoxicity against human SN12C cells assessed as cell growth at 10^-5 M after 48 hrs by SRB assay; conditions: read-out: Activity
[4] = tested on: PC-3; assay: Cytotoxicity against human PC3 cells assessed as cell growth at 10^-5 M after 48 hrs by SRB assay; conditions: PC-3, 48 h, read-out: Activity
[5] = tested on: TK-10; assay: Growth inhibition of human TK10 cells after 48 hrs by SRB assay; conditions: TK-10, 48 h; for CC50: read-out: LC50 (the source's name)
Outline: (§1)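 Adherent NCI-60 lines grown in RPMI 1640 with 5% FBS, seeded at 5000–40,000 cells/well, and preincubated 24 h at 37 °C, 5% CO2. Compound, stocked in DMSO, given either once at 10^-5 M or at five 10-fold dilutions for 48 h. Cells fixed with cold TCA (final 10%), stained with 0.4% SRB, and read at 515 nm. GI50 taken as 50% reduction in net protein increase versus time-zero and control plates.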

[6] = tested on: MCF7; assay: Growth inhibition of human MCF7 cells after 48 hrs by SRB assay; conditions: MCF7, 48 h; outline: as §1
[7] = tested on: BT-549; assay: Growth inhibition of human BT549 cells after 48 hrs by SRB assay; conditions: BT-549, 48 h; for CC50: read-out: LC50 (the source's name)
Outline: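 Same 48 h NCI-60 five-dose SRB protocol. Adherent lines were fixed with cold TCA at 10% final; suspension lines such as CCRF-CEM were fixed with 16% final TCA. Stain was 0.4% SRB in 1% acetic acid for 10 min, solubilized in 10 mM Tris base and read at 515 nm. GI50 came from log concentration–growth curves, solving [(Ti−Tz)/(C−Tz)]×100 = 50.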

[8] = tested on: HOP-62; assay: Cytotoxicity against human HOP62 cells assessed as cell growth at 10^-7 M after 48 hrs by SRB assay; conditions: HOP-62, 48 h, read-out: Activity
Outline: (§2)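 NCI-60 five-dose screen. Cells were grown in RPMI 1640 with 5% FBS and seeded at 5000–40,000 cells/well according to doubling time. They were pre-incubated 24 h at 37 °C in 5% CO₂, and time-zero (Tz) plates were TCA-fixed at drug addition. Five 10-fold dilutions of DMSO stock were applied for 48 h. Read-out was SRB staining, 515 nm absorbance, with percent growth calculated versus Tz and untreated control.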

[9] = tested on: HT-29; assay: Cytotoxicity against human HT-29 cells assessed as cell growth at 10^-7 M after 48 hrs by SRB assay; conditions: HT-29, 48 h, read-out: Activity; outline: as §2
[10] = tested on: KM12; assay: Cytotoxicity against human KM12 cells assessed as cell growth at 10^-7 M after 48 hrs by SRB assay; conditions: KM12, 48 h, read-out: Activity
[11] = tested on: HL-60; assay: Cytotoxicity against human HL60 cells assessed as cell growth at 10^-4 M after 48 hrs by SRB assay; conditions: HL-60, 48 h, read-out: Activity; outline: as §2
[12] = tested on: HOP-62; assay: Cytotoxicity against human HOP62 cells assessed as cell growth at 10^-4 M after 48 hrs by SRB assay; conditions: HOP-62, 48 h, read-out: Activity; outline: as §2
[13] = tested on: NCI-H226; assay: Cytotoxicity against human NCI-H226 cells assessed as cell growth at 10^-4 M after 48 hrs by SRB assay; conditions: NCI-H226, 48 h, read-out: Activity
[14] = tested on: NCI-H522; assay: Cytotoxicity against human NCI-H522 cells assessed as cell growth at 10^-4 M after 48 hrs by SRB assay; conditions: NCI-H522, 48 h, read-out: Activity
[15] = tested on: Malme-3M; assay: Cytotoxicity against human MALME-3M cells assessed as cell growth at 10^-4 M after 48 hrs by SRB assay; conditions: read-out: Activity
[16] = tested on: OVCAR-5; assay: Cytotoxicity against human OVCAR5 cells assessed as cell growth at 10^-4 M after 48 hrs by SRB assay; conditions: OVCAR-5, 48 h, read-out: Activity
[17] = tested on: SK-OV-3; assay: Cytotoxicity against human SKOV3 cells assessed as cell growth at 10^-4 M after 48 hrs by SRB assay; conditions: SK-OV-3, 48 h, read-out: Activity
[18] = tested on: RXF 393; assay: Cytotoxicity against human RXF393 cells assessed as cell growth at 10^-4 M after 48 hrs by SRB assay; conditions: RXF 393, 48 h, read-out: Activity
[19] = tested on: MCF7; assay: Cytotoxicity against human MCF7 cells assessed as cell growth at 10^-4 M after 48 hrs by SRB assay; conditions: MCF7, 48 h, read-out: Activity
[20] = tested on: MDA-MB-231; assay: Growth inhibition of human MDA-MB-231 cells after 48 hrs by SRB assay; conditions: MDA-MB-231, 48 h; outline: as §1
[21] = Cytotoxicity against human NCI-ADR-RES cells assessed as cell growth at 10^-7 M after 48 hrs by SRB assay; conditions: read-out: Activity
[22] = tested on: NCI-H322M; assay: Cytotoxicity against human NCI-H322M cells assessed as cell growth at 10^-8 M after 48 hrs by SRB assay; conditions: read-out: Activity
[23] = tested on: HT-29; assay: Cytotoxicity against human HT-29 cells assessed as cell growth at 10^-8 M after 48 hrs by SRB assay; conditions: HT-29, 48 h, read-out: Activity; outline: as §2
[24] = tested on: SR; assay: Cytotoxicity against human SR cells assessed as cell growth at 10^-6 M after 48 hrs by SRB assay; conditions: read-out: Activity
[25] = tested on: KM12; assay: Cytotoxicity against human KM12 cells assessed as cell growth at 10^-6 M after 48 hrs by SRB assay; conditions: KM12, 48 h, read-out: Activity
[26] = tested on: SK-OV-3; assay: Cytotoxicity against human SKOV3 cells assessed as cell growth at 10^-6 M after 48 hrs by SRB assay; conditions: SK-OV-3, 48 h, read-out: Activity
[27] = tested on: PC-3; assay: Cytotoxicity against human PC3 cells assessed as cell growth at 10^-6 M after 48 hrs by SRB assay; conditions: PC-3, 48 h, read-out: Activity
[28] = tested on: HCT-116; assay: Growth inhibition of human HCT116 cells after 48 hrs by SRB assay; conditions: HCT-116, 48 h; outline: as §1
[29] = tested on: MCF7; assay: Cytotoxicity against human MCF7 cells assessed as cell growth at 10^-6 M after 48 hrs by SRB assay; conditions: MCF7, 48 h, read-out: Activity
[30] = Cytotoxicity against human Hs 578T cells assessed as cell growth at 10^-6 M after 48 hrs by SRB assay; conditions: read-out: Activity; outline: as §2
[31] = tested on: EKVX; assay: Cytotoxicity against human EKVX cells assessed as cell growth at 10^-5 M after 48 hrs by SRB assay; conditions: read-out: Activity
Outline: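 NCI-60 screen: lines kept in RPMI 1640 with 5% FBS, seeded at 5000–40,000 cells/well by doubling time, preincubated 24 h at 37 °C in 5% CO2. Time-zero plates TCA-fixed at drug addition. DMSO stocks diluted in medium, 48 h exposure. Fixation in cold TCA (final 10% adherent, 16% suspension), 0.4% SRB stain, solubilised in 10 mM Tris base, A515. Percent growth computed against control and time-zero.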

Work on `COc1ccc(-c2nn3cc(-c4ccc(O)cc4O)nc3s2)cc1` yielded a growth at 10 µM [1] of 23%, a growth at 10 µM [2] of -41% and a growth at 10 µM [3] of 7%. The growth at 10 µM [4] was 14%, the GI50 [5] was 3.46 µM and the TGI [5] was 17.4 µM. For the same compound, the CC50 [5] was greater than 100 µM, the GI50 [6] was 1.98 µM and the LC50 (50% cell kill) [6] was greater than 100 µM. The TGI [6] was 21.6 µM, the GI50 [7] was 2.36 µM and the TGI [7] was 28.1 µM. The CC50 [7] was greater than 100 µM, the growth at 0.1 µM [8] was 91% and the growth at 0.1 µM [9] was 94%. For the same compound, the growth at 0.1 µM [10] was 96%, the growth at 100 µM [11] was -25% and the growth at 100 µM [12] was -22%. It also gave a growth at 100 µM [13] of -19%, a growth at 100 µM [14] of -23% and a growth at 100 µM [15] of -28%. The growth at 100 µM [16] was 2%, the growth at 100 µM [17] was -50% and the growth at 100 µM [18] was -63%. The growth at 100 µM [19] was -7%, the GI50 [20] was 1.37 µM and the TGI [20] was 3.57 µM. The growth at 0.1 µM [21] was 99%, the growth at 0.01 µM [22] was 89% and the growth at 0.01 µM [23] was 98%. The growth at 1 µM [24] was 72%, the growth at 1 µM [25] was 86% and the growth at 1 µM [26] was 85%. The growth at 1 µM [27] was 65%, the GI50 [28] was 1.76 µM and the LC50 (50% lethal concentration) [28] was 8.25 µM. The TGI [28] was 3.81 µM, the growth at 1 µM [29] was 70% and the growth at 1 µM [30] was 71%. For the same compound, the growth at 10 µM [31] was 15%.

`COc1ccc(-c2nn3cc(-c4cccc(N)c4)nc3s2)cc1` gave a growth at 10 µM [1] of 44%, a growth at 10 µM [2] of 44% and a growth at 10 µM [3] of 36%. It also gave a growth at 10 µM [4] of 10%, a GI50 [5] of 7.56 µM and a TGI [5] of 37.4 µM. The CC50 [5] was greater than 100 µM, the GI50 [6] was 2.2 µM and the LC50 (50% cell kill) [6] was greater than 100 µM. For the same compound, the TGI [6] was 20.3 µM, the GI50 [7] was 3.88 µM and the TGI [7] was 30.8 µM. It also gave a CC50 [7] greater than 100 µM, a growth at 0.1 µM [8] of 98% and a growth at 0.1 µM [9] of 100%. For the same compound, the growth at 0.1 µM [10] was 100%, the growth at 100 µM [11] was -14% and the growth at 100 µM [12] was -54%. It also gave a growth at 100 µM [13] of -61%, a growth at 100 µM [14] of -76% and a growth at 100 µM [15] of -66%. It also gave a growth at 100 µM [16] of -23%, a growth at 100 µM [17] of -68% and a growth at 100 µM [18] of -90%. For the same compound, the growth at 100 µM [19] was -47%, the GI50 [20] was 1.58 µM and the LC50 (concentration killing 50% of cells present at time zero) [20] was greater than 100 µM. For the same compound, the TGI [20] was 13.2 µM, the growth at 0.1 µM [21] was 96% and the growth at 0.01 µM [22] was 100%. For the same compound, the growth at 0.01 µM [23] was 100%, the growth at 1 µM [24] was 81% and the growth at 1 µM [25] was 84%. For the same compound, the growth at 1 µM [26] was 87%, the growth at 1 µM [27] was 53% and the GI50 [28] was 3.51 µM. The LC50 (50% lethal concentration) [28] was 41.4 µM, the TGI [28] was 14.2 µM and the growth at 1 µM [29] was 65%. The growth at 1 µM [30] was 76% and the growth at 10 µM [31] was 2%.
